Measurements published in ChEMBL document CHEMBL1811865, “NSAID-derived γ-secretase modulation requires an acidic moiety on the carbazole scaffold” (Bioorg Med Chem, 2011).
Activity calls are given as the source filed them. No cut-off for these calls is given here.

What was measured:
[1] = target: T1, Gamma-secretase (Homo sapiens) (UniProt Q96BI3+Q9NZ42+Q8WW43+P49768+Q92542+P49810); experiment: Modulation of gamma-secretase activity in human H4 cells expressing APP695 assessed as increase in amyloid beta38 production at 100 uM after 20 to 24 hrs by liquid phase electrochemiluminescence assay; type: cell-based
Method in brief: (§1)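 Aβ-lowering assay in H4 APPΔ9 cells. Secreted Aβ isoforms (Aβ38, Aβ40, Aβ42) were quantified by liquid phase electrochemiluminescence (LPECL). Dose-response testing was capped at 100 μM to avoid micelle formation by the amphiphilic acids. EC50 values were derived from the curves, and the response at 100 μM was reported where EC50 could not be determined.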

[2] = target: T1, Gamma-secretase (Homo sapiens); experiment: Modulation of gamma-secretase activity in human H4 cells expressing APP695 assessed as increase in amyloid beta40 production at 100 uM after 20 to 24 hrs by liquid phase electrochemiluminescence assay; type: cell-based; method in brief: as §1
Gamma-secretase [3] = experiment: Modulation of gamma-secretase activity in human H4 cells expressing APP695 assessed as increase in amyloid beta42 production after 20 to 24 hrs by liquid phase electrochemiluminescence assay; type: cell-based; method in brief: as §1
H4 [4] = experiment: Cytotoxicity against human H4 cells assessed as cell viability by MTS assay; type: cell-based
Method in brief: (§2)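 Viability of H4 APPΔ9 cells was read by a colorimetric cell proliferation assay based on bioreduction of MTS (Owen's reagent) to formazan.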

Gamma-secretase [5] = experiment: Modulation of gamma-secretase activity in human H4 cells expressing APP695 assessed as increase in amyloid beta38 production after 20 to 24 hrs by liquid phase electrochemiluminescence assay; type: cell-based; method in brief: as §1
Gamma-secretase [6] = experiment: Modulation of gamma-secretase activity in human H4 cells expressing APP695 assessed as increase in amyloid beta40 production after 20 to 24 hrs by liquid phase electrochemiluminescence assay; type: cell-based; method in brief: as §1
H4 [7] = experiment: Cytotoxicity against human H4 cells assessed as cell viability at 20 uM by MTS assay; type: cell-based; conditions: h4, 20 µM; method in brief: as §2
[8] = Ratio of AUC in plasma to AUC in cerebrospinal fluid in rat; type: ADME, CSF/Plasma; conditions: in vivo
H4 [9] = experiment: Cytotoxicity against human H4 cells assessed as cell viability at 80 uM by MTS assay; type: cell-based; conditions: h4, 80 µM; method in brief: as §2
H4 [10] = experiment: Cytotoxicity against human H4 cells assessed as cell viability at 160 uM by MTS assay; type: cell-based; conditions: h4, 160 µM; method in brief: as §2
Mus musculus = experiment: Antialzheimer activity in APP Swedish mutant transgenic C57/BLg mouse assessed as change in amyloid beta42 level in brain at 10 mg/kg, po after 5 hrs; type: functional, organism-based; parameters: dose 10 mg/kg
[11] = Ratio of AUC in brain to AUC in plasma in APP Swedish mutant transgenic C57/BLg mouse at 10 mg/kg, po after 5 hrs; conditions: in vivo

| SMILES | Activity [1] | Activity [2] | IC50 (Gamma-secretase [3]) [µM] | Activity (H4 [4]) | further results |
| --- | --- | --- | --- | --- | --- |
| CCCCCCCCn1c2ccccc2c2ccc(OCCNC=O)cc21 | inactive | inactive | > 80 | Non-toxic |  |
| CCCCCCCCn1c2ccccc2c2ccc(OCC(=O)OC(C)(C)C)cc21 | inactive | inactive |  | Non-toxic | EC50 (Gamma-secretase [3]): 19 µM |
| CCCCCCCCn1c2ccccc2c2ccc(OCCN)cc21 |  |  |  | Non-toxic | IC50 (Gamma-secretase [5]): > 80 µM; IC50 (Gamma-secretase [6]): > 80 µM; EC50 (Gamma-secretase [3]): > 80 µM |
| CCCCCCCCn1c2ccccc2c2ccc(OCC(=O)OC)cc21 | inactive | inactive | 27 | Non-toxic |  |
| CCCCCCCCn1c2ccc(Cl)cc2c2ccc(C(C)C(=O)NS(C)(=O)=O)cc21 (configuration not stated) | inactive | inactive |  |  | EC50 (Gamma-secretase [3]): 32 µM |
| CCCCCCCCn1c2ccccc2c2ccc(OCCN(C)C)cc21 | inactive | inactive |  |  | EC50 (Gamma-secretase [3]): > 10 µM; Activity (H4 [7]): Toxic |
| CC(C(=O)O)c1ccc(-c2ccccc2)c(F)c1 (configuration not stated) [FLURBIPROFEN] |  |  |  |  | Ratio AUC [8]: 5.31 |
| CCCCCCCCn1c2ccccc2c2ccc(O)cc21 | inactive | inactive | > 80 |  |  |
| CCCCCCCCn1c2ccc(Cl)cc2c2ccc(C(C)C(=O)O)cc21 (configuration not stated) |  |  | 6.9 |  | IC50 (Gamma-secretase [5]): 100 µM; IC50 (Gamma-secretase [6]): > 40 µM |
| CCCCCCCCn1c2ccc(Cl)cc2c2ccc(CC)cc21 | inactive | inactive |  |  | EC50 (Gamma-secretase [3]): 50 µM |
| CCCCCCCCn1c2ccccc2c2ccc(OCc3nn[nH]n3)cc21 |  |  | 113 |  | IC50 (Gamma-secretase [5]): 165 µM; IC50 (Gamma-secretase [6]): 102 µM |
| CCCCCCCCn1c2ccc(Cl)cc2c2ccc(C(C)C(=O)OC)cc21 (configuration not stated) | inactive | inactive |  |  | EC50 (Gamma-secretase [3]): 15 µM |
| CCCCCCCCn1c2ccccc2c2ccc(OC3=C(O)COC3=O)cc21 |  |  | 37 | Non-toxic | EC50 (Gamma-secretase [5]): 21 µM; IC50 (Gamma-secretase [6]): > 80 µM |
| CCCCCCCCn1c2ccccc2c2cc(C=O)c(OCC(=O)O)cc21 | inactive | inactive | 32 |  | Activity (H4 [9]): Toxic |
| CCCCCCCCn1c2ccccc2c2ccc(OCC(O)C(F)(F)F)cc21 (configuration not stated) | inactive | inactive |  |  | EC50 (Gamma-secretase [3]): 12 µM |
| CCCCCCCCn1c2ccccc2c2ccc(OCC(=O)OCC)cc21 | inactive | inactive | 31 |  |  |
| CCCCCCCCn1c2ccccc2c2ccc(OCCC(=O)O)cc21 |  |  | > 80 | Non-toxic | EC50 (Gamma-secretase [5]): > 80 µM; IC50 (Gamma-secretase [6]): > 80 µM |
| CCCCCCCCn1c2ccccc2c2ccc(OCC(N)=O)cc21 | inactive | inactive | 104 |  | Activity (H4 [10]): Toxic |
| CCCCCCCCn1c2ccccc2c2ccc(OC3=C(O)CNC3=O)cc21 |  |  | 28 | Non-toxic | EC50 (Gamma-secretase [5]): 8 µM; IC50 (Gamma-secretase [6]): 72 µM |

| SMILES | Activity [1] | Activity [2] | IC50 (Gamma-secretase [3]) [µM] | Activity (H4 [4]) | further results |
| --- | --- | --- | --- | --- | --- |
| CCCCCCCCn1c2ccccc2c2ccc(OCCN(C(=O)C(F)(F)F)C(=O)C(F)(F)F)cc21 | inactive | inactive | > 80 | Non-toxic |  |
| CCCCCCCCn1c2ccc(Cl)cc2c2ccc(C(C)C(=O)OCC)cc21 (configuration not stated) | inactive | inactive |  |  | EC50 (Gamma-secretase [3]): 21 µM |
| CCCCCCCCn1c2ccccc2c2ccc(Oc3ccccc3C(=O)O)cc21 |  |  | 38 | Non-toxic | EC50 (Gamma-secretase [5]): 23 µM; IC50 (Gamma-secretase [6]): > 80 µM |
| CCCCCCCCn1c2ccccc2c2ccc(OCC(=O)O)cc21 |  |  | 19 |  | EC50 (Gamma-secretase [5]): 24 µM |
| CCCCCCCCCCn1c2ccc(Cl)cc2c2ccc(C(C)C(=O)O)cc21 (configuration not stated) |  |  |  |  | Activity (Mus musculus): inactive; Ratio AUC [11]: < 0.1 |
| CCCCCCCCn1c2ccccc2c2cc(CCC(=O)O)c(OCC(=O)O)cc21 | inactive | inactive | > 80 |  |  |
| CCCCCCCCn1c2ccccc2c2ccc(OC(C)(C)C(=O)O)cc21 |  |  | > 40 |  | EC50 (Gamma-secretase [5]): > 40 µM; IC50 (Gamma-secretase [6]): > 40 µM; Activity (H4 [9]): Toxic |
| CCCCCCCCn1c2ccccc2c2ccc(OCC(=O)OC(C)C)cc21 | inactive | inactive |  |  | EC50 (Gamma-secretase [3]): 49 µM |
| CCCCCCCCn1c2ccccc2c2ccc(OCC#N)cc21 |  |  | 252 |  | IC50 (Gamma-secretase [5]): 74 µM; IC50 (Gamma-secretase [6]): 105 µM |
| CCCCCCCCn1c2ccccc2c2ccc(OCCP(=O)(OCC)OCC)cc21 | inactive | inactive |  |  | EC50 (Gamma-secretase [3]): 13 µM; Activity (H4 [9]): Toxic |
| CCCCCCCCn1c2ccc(Cl)cc2c2ccc(C(C)CO)cc21 (configuration not stated) | inactive | inactive |  |  | EC50 (Gamma-secretase [3]): 21 µM; Activity (H4 [9]): Toxic |
| CCCCCCCCn1c2ccccc2c2cc(CO)c(OCCO)cc21 | inactive | inactive | 80 |  |  |
| CCCCCCCCn1c2ccccc2c2ccc(OCC(=O)OCC(C)C)cc21 | inactive | inactive | > 80 | Non-toxic |  |
| CCCCCCCCn1c2ccc(Cl)cc2c2ccc(C(C)C(=O)OCc3ccccc3)cc21 (configuration not stated) | inactive | inactive | > 80 | Non-toxic |  |
| CCCCCCCCn1c2ccccc2c2ccc(OCCS(=O)(=O)O)cc21 | inactive | inactive | > 80 |  |  |
| CCCCCCCCn1c2ccccc2c2ccc(OCCO)cc21 | inactive | inactive | > 40 | Non-toxic |  |
| CCCCCCCCn1c2ccccc2c2cc(C=O)c(OCC(=O)OC)cc21 | inactive | inactive | 89 | Non-toxic |  |
| CCCCCCCCn1c2ccccc2c2ccc(OC3=C(O)C(Cc4ccccc4)N(Cc4ccc5c(c4)OCO5)C3=O)cc21 (configuration not stated) |  |  | 24 |  | IC50 (Gamma-secretase [5]): 31 µM; IC50 (Gamma-secretase [6]): 32 µM; Activity (H4 [9]): Toxic |
